Compound activity: PubChem BioAssay, Johns Hopkins Ion Channel Center
The list is not random: actives were taken first. Their share in the collection is about 3.5%.
MrgX1 allo act: allosterically activates human MrgX1 receptor signaling; AID 588675; Q96LB2; B-score at 10 µM; MrgX1-HEK293, Fluo-4 calcium flux, FDSS; hits give high values; hit rate 0.63% among 310,000;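 active = plate-corrected calcium response at least 3 library SD above typical, normal starting fluorescence, not activating the receptor alone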;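 note: compound read alongside a low EC10 to EC30 dose of BAM8-22 agonist; peak minus trough fluorescence over baseline measured at the second addition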
Target sequence (Q96LB2 whole entry, looked up): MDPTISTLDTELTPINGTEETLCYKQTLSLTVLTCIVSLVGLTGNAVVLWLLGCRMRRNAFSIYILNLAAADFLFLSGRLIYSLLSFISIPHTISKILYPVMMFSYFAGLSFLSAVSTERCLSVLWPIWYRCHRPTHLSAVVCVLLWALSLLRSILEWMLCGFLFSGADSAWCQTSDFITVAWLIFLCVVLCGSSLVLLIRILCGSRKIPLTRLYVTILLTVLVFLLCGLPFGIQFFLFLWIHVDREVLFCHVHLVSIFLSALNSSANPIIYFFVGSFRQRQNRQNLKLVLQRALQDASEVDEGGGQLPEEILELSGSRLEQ
RGS4 pot: potentiators or activators of RGS4; B-score at 10 µM; HEK293 M3R/inducible RGS4, carbachol calcium flux Fluo4; hits give low values; hit rate 0.92% among 310,000;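 active = B-score of the integrated calcium signal more than 4 SD below the library mean, with starting fluorescence not abnormally high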;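 note: negative B-score means reduced calcium response which marks RGS4 activation or potentiation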
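Assay system: Inducible-RGS4 HEK293 cells carrying M3 receptor | Schedule: Compound preincubation 20 min at room temperature before agonist | Signal: Kinetic calcium fluorescence imaging with Fluo4-AM dye, 2 µM | Read-out basis: B score from integrated fluorescence ratio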
MrgX1 ag: human MrgX1 receptor agonism, primary screen; MrgX1-HEK293 cells, Fluo-4 calcium fluorescence, agonist mode; hits give high values; B-score at 10 µM; hit rate 0.44% among 310,000;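 active = calcium response B-score plate-corrected fluorescence ratio at least 3 library SD, with starting fluorescence B-score inside 5 SD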
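Material – MrgX1-expressing HEK293 cells · Input – 15,000 cells seeded per well · Dosing – compound as first of three additions · Times – overnight seeding, then 1 h dark dye loading · Measured by – kinetic Fluo-4 NW fluorescence of intracellular calcium · Read-out – B-scored fluorescence response ratio · Benchmarks – positive and negative control wells on each plate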
RGS4 block: inhibitors of human RGS4 | HEK293 M3R/RGS4 inducible, Fluo-4 calcium flux; hits give high values; triggered by carbachol at its EC20 | B-score at 10 µM | P49798 | hit rate 0.45% among 310,000;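 active = B-score, a plate-corrected calcium signal, over three deviations above library mean, with baseline fluorescence within five deviations of library mean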;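 note: RGS4 expression induced by doxycycline in cells with stable M3 receptor; B-score is computed from the integrated fluorescence ratio over baseline after carbachol; higher B-score means a larger calcium signal and so more RGS4 inhibition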
Target sequence (P49798 whole entry, looked up): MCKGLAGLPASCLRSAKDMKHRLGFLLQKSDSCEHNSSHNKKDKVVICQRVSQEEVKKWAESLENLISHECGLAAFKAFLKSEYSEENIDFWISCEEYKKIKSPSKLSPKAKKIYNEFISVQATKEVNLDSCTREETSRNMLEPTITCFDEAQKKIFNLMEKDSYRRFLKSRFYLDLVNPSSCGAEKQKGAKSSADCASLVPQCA
MrgX1 antag: blocks BAM8-22 activation of human MrgX1 receptor; Q96LB2; MRGX1-HEK293 calcium flux, Fluo-4, BAM8-22 antagonism; hits give low values; B-score at 10 µM; hit rate 1.3% among 310,000;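 active = calcium-response B-score plate-corrected more than 3 library SD below zero, starting fluorescence within 5 deviations, no agonist response on first addition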;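 note: peak minus trough fluorescence over baseline after final BAM8-22 challenge near maximal dose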
MrgX1 ant reconf: human MrgX1 receptor antagonism, re-confirmation screen; shares compounds with MrgX1 antag; hit rate 19% among 2,300; remaining BAM8-22 calcium response % of control (hits give low values), % at 10 µM; MrgX1-HEK293, BAM8-22 calcium flux, Fluo-4; hits give low values;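 active = remaining agonist calcium response no higher than 100% minus 3 SD of agonist-only control wells, with starting fluorescence near control levels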;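 note: agonist BAM8-22 given at a near maximal EC90 to ECmax level; peak minus minimum fluorescence divided by baseline after agonist addition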
HEK293 Ca flux: MrgX1 antagonist counter-screen hit in parental HEK293 cells. shares compounds with MrgX1 antag. Fluo-4 calcium fluorescence, FDSS. fluorescence ratio F(max-min)/F0 at 10 µM. hit rate 2% among 4,000. AID 624111;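 active = duplicate-averaged calcium fluorescence ratio at least three times the standard deviation of buffer wells, a nonspecific response in parental cells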
HEK293 Ca counter: MrgX1 allosteric activator counter-screen hit in parental HEK293 cells. shares compounds with MrgX1 antag. parental HEK293 calcium flux, Fluo-4 fluorescence ratio; hits give high values. fluorescence ratio F(max-min)/F0 at 10 µM. hit rate 0.4% among 4,000. AID 624114;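 active = calcium fluorescence ratio, averaged over duplicates, at least 3 SD of the buffer-well ratio, meaning a nonspecific response in receptor-free cells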;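 note: untransfected parental HEK293 lacking MrgX1 used as counterscreen for MrgX1 allosteric activators; fluorescence change taken during the second addition on a kinetic imager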
HEK293 Ca cntr2: activity in parental HEK293 cells lacking MrgX1 receptor; shares compounds with MrgX1 antag; Fluo-4 calcium fluorescence (FDSS); hits give high values; fluorescence ratio F(max-min)/F0 at 10 µM; hit rate 8.7% among 4,000; AID 624115;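 active = calcium fluorescence ratio at least three times the spread of buffer wells, meaning a non-specific response in parental cells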
Numbers stand for hits; i = inactive; nt = not tested or not shown.

SMILES	MrgX1 allo act	RGS4 pot	MrgX1 ag	RGS4 block	MrgX1 antag	MrgX1 ant reconf	HEK293 Ca flux	HEK293 Ca counter	HEK293 Ca cntr2
O=C(CSc1ccccn1)Nc1ccc(Br)cn1	i	i	i	i	-5.3	i	i	i	i
COc1ccc(-c2[nH]ncc2/C=N\NC(=O)c2ccc(Br)o2)cc1OC	i	i	i	i	i	nt	nt	nt	nt
CCOC(=O)/C(C#N)=C/c1c(N2CCN(CC)CC2)nc2c(C)cccn2c1=O	i	i	i	i	i	nt	nt	nt	nt
Cc1cc(C(=O)N2CC=C(c3ccccc3)CC2)c2ccccc2n1	i	i	i	i	-4.7	i	i	i	i
CC(C)(C)N=C1NC(=NC(C)(C)C)c2ccccc21	i	i	i	i	-5	i	i	i	51
Cc1ccc(SC2=C(C(=O)O)CCCC2)cc1	i	i	i	i	i	nt	nt	nt	nt
C/C(=N\NC(=O)c1ccc(Cn2cc(Br)cn2)o1)c1cccc(NC(=O)C(C)C)c1	i	i	i	i	i	nt	nt	nt	nt
S=C(NCCc1c[nH]c2ccccc12)NC1CCCC1	i	i	i	i	-4.95	i	i	i	i
CCN(c1cccc(C)c1)S(=O)(=O)c1cc2c3c(c1)CCN3C(=O)CC2	i	i	i	i	-11	77%	i	i	i
COc1ccc(NS(=O)(=O)c2ccc(O)c(NC(=O)c3ccc(S(=O)(=O)N4CCCC4)cc3)c2)cc1	i	i	i	i	i	nt	nt	nt	nt
CCc1nnc(NC(=O)C(C)Sc2ccccc2)s1 (stereo not given)	i	i	i	i	i	nt	nt	nt	nt
CCC(c1nnnn1Cc1cccs1)N1CCN(c2nc3ccccc3s2)CC1 (stereo not given)	i	i	i	i	i	nt	nt	nt	nt
Cc1ccc(NC(=O)c2ccccc2-c2ccccc2C(=O)O)cc1	i	i	i	i	-6.6	i	i	i	i
CN1CCN(C(=O)CN(CCc2ccccc2)S(C)(=O)=O)CC1	i	i	i	i	i	nt	nt	nt	nt
Cc1ccc(C(=O)Nc2ccncc2)cc1S(=O)(=O)N1CCOCC1	i	i	i	i	-4.6	i	i	i	64
CSc1cccc(NS(=O)(=O)c2ccc3c(c2)oc(=O)n3C)c1	i	i	i	i	-6.2	76%	i	i	i
N#CCSc1nnc(Cc2ccc3c(c2)OCO3)o1	i	i	i	i	-5.4	i	i	i	i
CCCc1cc(=O)n2[nH]c(NCc3cccs3)nc2n1	i	i	i	i	-10.5	i	i	i	i
CCN1CCN(C(=O)C2CCN(Cc3cc(Cl)ccc3O)CC2)CC1	i	i	i	i	-7.7	i	i	i	i
Cc1ccccc1-n1ncc2c1CC(C)(C)CC2NC(=O)CCN1CCCCC1=O (stereo not given)	i	i	i	i	i	nt	nt	nt	nt
O=C(/C=C/c1ccc(Cl)c(Cl)c1)NC1=NCCS1	i	i	i	i	i	nt	nt	nt	nt
Fc1ccc(C(c2nnnn2Cc2cccs2)N2CCN(C3CCCC3)CC2)cc1 (stereo not given)	i	i	i	i	-7.1	i	i	i	i
O=C(CNC(=O)c1ccccc1)OC1CCCCC1	i	i	i	i	i	nt	nt	nt	nt
O=C(NCC1CCCN1S(=O)(=O)c1ccccc1)C(=O)NC1CC1 (stereo not given)	i	i	i	i	-4.6	i	i	i	i
O=C(c1cc(COc2ccc(F)cc2Cl)on1)N1CC2C[C@@H]3CC1C[C@H](C2)C3	i	i	i	i	i	nt	nt	nt	nt
SMILES	MrgX1 allo act	RGS4 pot	MrgX1 ag	RGS4 block	MrgX1 antag	MrgX1 ant reconf	HEK293 Ca flux	HEK293 Ca counter	HEK293 Ca cntr2
Cc1onc(-c2ccccc2)c1C(=O)OCC(=O)N(C)c1c(N)n(Cc2ccccc2)c(=O)[nH]c1=O	i	i	i	i	i	nt	nt	nt	nt
CC(C)(C)c1ccc(OCCC(=O)OCC(=O)NC2CCS(=O)(=O)C2)cc1 (stereo not given)	i	i	i	i	-5.3	i	i	i	i
COC(=O)c1ccccc1C(=O)N1CCCC(CNC(=O)c2ccc(F)cc2)C1 (stereo not given)	i	i	i	i	i	nt	nt	nt	nt
O=C(Nc1ccc(OCc2ccccc2)cc1)c1ccccc1	i	i	i	i	-9	i	i	i	i
CC(C)Sc1nc2c(c(=O)n1C)SC(C)C2 (stereo not given)	i	i	i	i	-6.9	i	i	i	i
Cc1c(C(=O)N2CCCCC2)c(S(=O)(=O)N2c3ccccc3CC2C)c(C)n1C (stereo not given)	i	i	i	i	i	nt	nt	nt	nt
Cc1cc(NC(=O)c2cc(-c3ccccc3Cl)nc3ccccc23)no1	i	i	i	i	i	nt	nt	nt	nt
COc1ccc(-c2n[nH]c(C)c2-c2ccc(Cl)cc2)c(O)c1	i	i	i	i	i	nt	nt	nt	nt
Cc1ccc(Cl)cc1NC(=O)C1CCCN1S(=O)(=O)c1ccc(-c2ccc(=O)[nH]n2)s1 (stereo not given)	i	i	i	i	i	nt	nt	nt	nt
O=C(NCCc1ccccc1)c1ccc(-c2ccccc2Cl)o1	i	i	i	i	-4.6	i	i	i	i
O=C(O)Cn1c(=O)c2c3c(sc2n(Cc2ccccc2F)c1=O)CCCC3	i	i	i	i	i	nt	nt	nt	nt
CN1CCN(C(=O)CCN2C(=O)/C(=C/c3cccc(Br)c3)SC2=S)CC1	i	i	i	i	i	nt	nt	nt	nt
Oc1ccc(C(=S)N2CCCCC2)cc1	i	i	i	i	-4.8	i	i	i	i
O=C(O)c1ccc(N2CCCCC2)cc1	i	i	i	i	-6.4	i	i	i	i
CC1CC(C)(C)NC(=S)N1CCCC(=O)NCCc1ccc(Cl)cc1 (stereo not given)	i	i	i	i	i	nt	nt	nt	nt
COc1ccc(C(=O)N(C)Cc2ccccn2)cc1OC1CCN(C(C)C)CC1	i	i	i	i	-5.2	i	i	i	i
CCCn1nnnc1SCC(=O)NCc1ccc(OC)cc1	i	i	i	i	-6.8	i	i	i	i
c1coc(C2Nc3ccccc3-c3nc4ccccc4n32)c1 (stereo not given)	i	i	i	i	-6.32	i	i	i	i
CC(=O)N1CCSc2ccc(S(=O)(=O)NCCc3ccc(Cl)cc3)cc21	i	i	i	i	-5	i	i	i	i
Cc1cc(C(=O)NC(C)c2ccccc2)c2cc(F)ccc2n1 (stereo not given)	i	i	i	i	-5.4	i	i	i	i
COc1ccc(-c2cc(C(F)(F)F)n3ncc(C(=O)N4CCCCC4c4cccnc4)c3n2)cc1 (stereo not given)	i	i	i	i	-5.8	i	i	i	i
O=C(Nc1ccccn1)C1CCN(S(=O)(=O)c2ccc(Cl)cc2)CC1	i	i	i	i	i	nt	nt	nt	nt
O=C(O)CCNC(=O)C12CC3CC(CC(C3)C1)C2	i	i	i	i	-8.1	i	i	i	i
